{
  "source": "BindingDB's records for doi:10.1021/jm049090z",
  "about": "(The Bristol-Myers Squibb Pharmaceutical Research Institute, 2005)",
  "note": "pEC50: −log10 of the molar value.",
  "data": [
    {"target": "T1, DNA topoisomerase 1 (Homo sapiens, UniProt P11387)", "T1 sequence (P11387 whole entry)": "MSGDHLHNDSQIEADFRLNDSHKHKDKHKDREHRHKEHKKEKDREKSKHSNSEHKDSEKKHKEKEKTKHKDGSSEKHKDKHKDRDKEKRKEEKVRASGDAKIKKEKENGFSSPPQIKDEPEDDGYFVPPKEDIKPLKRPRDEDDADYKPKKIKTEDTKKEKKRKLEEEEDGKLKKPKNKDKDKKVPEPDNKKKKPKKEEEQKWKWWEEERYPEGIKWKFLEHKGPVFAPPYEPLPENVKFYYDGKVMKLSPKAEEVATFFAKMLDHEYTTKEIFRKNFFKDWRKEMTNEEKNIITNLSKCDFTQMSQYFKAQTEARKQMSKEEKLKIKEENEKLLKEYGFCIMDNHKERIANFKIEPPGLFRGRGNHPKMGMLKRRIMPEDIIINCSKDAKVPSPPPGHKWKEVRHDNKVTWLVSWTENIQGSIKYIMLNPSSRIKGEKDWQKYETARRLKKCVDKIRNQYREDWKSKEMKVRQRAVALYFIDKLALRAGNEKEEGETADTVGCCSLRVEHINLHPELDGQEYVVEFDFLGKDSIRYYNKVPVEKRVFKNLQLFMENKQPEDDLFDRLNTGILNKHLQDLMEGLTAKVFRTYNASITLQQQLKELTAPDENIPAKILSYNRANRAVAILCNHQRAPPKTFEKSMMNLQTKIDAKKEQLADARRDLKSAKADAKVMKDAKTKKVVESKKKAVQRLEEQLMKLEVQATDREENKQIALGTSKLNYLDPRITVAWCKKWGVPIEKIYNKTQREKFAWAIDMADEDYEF", "assay": "Topoisomerase I activity for single-strand breaks in the DNA substrate", "in_short": "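Topo I-mediated DNA cleavage assay using covalently closed, supercoiled phage PM2 DNA as substrate; read-out is induction of single-strand breaks.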", "values": [
      {"smiles": "O=C1NC(=O)c2c1c1c3cc(F)c(F)cc3[nH]c1c1c2c2cc(F)c(F)cc2n1C1OC(CF)C(O)C(O)C1O", "note": "(centres undefined) [2,3,9,10-tetrafluoro-12-(6-fluoromethyl-3,4,5-trihydroxytetrahydro-2H-2-pyranyl)-6,7,12,13-tetrahydro-5H-indolo[2,3-a]pyrrolo[3,4-c]carbazole-5,7-dione]", "pEC50": 6.32},
      {"smiles": "O=C1NC(=O)c2c1c1c3cc(F)c(F)cc3sc1c1c2c2cc(F)c(F)cc2n1C1OC(CO)C(F)(F)C(O)C1O", "note": "(centres undefined) [13-(5,5-difluoro-3,4-dihydroxy-6-hydroxymethyltetrahydro-2H-2-pyranyl)-2,3,9,10-tetrafluoro-5,6,7,13-tetrahydrobenzo[4,5]thieno[2,3-a]pyrrolo[4,3-c]carbazole-5,7-dione]", "pEC50": 7.10},
      {"smiles": "O=C1NC(=O)c2c1c1c3cc(F)c(F)cc3sc1c1c2c2cc(F)c(F)cc2n1C1OC(CF)C(O)C(O)C1O", "note": "(centres undefined) [2,3,9,10-tetrafluoro-13-(6-fluoromethyl-3,4,5-trihydroxytetrahydro-2H-2-pyranyl)-5,6,7,13-tetrahydrobenzo[4,5]thieno[2,3-a]pyrrolo[4,3-c]carbazole-5,7-dione]", "pEC50": 6.62},
      {"smiles": "O=C1NC(=O)c2c1c1c3cc(F)ccc3[nH]c1c1c2c2cc(F)ccc2n1C1OC(CF)[C@@H](O)C(O)C1O", "note": "(some centres undefined) [Name not given]", "pEC50": 6.15}
    ]}
  ]
}
